Here are results for two compounds from PMC9532722 (Acta Pharmaceutica Sinica. B, 2022).

A word on the solubility: it is the dissolved amount per volume that the medium holds. Broadly, the Papp is the rate of passage across a membrane or cell layer, normalised by area and donor concentration. Low values mean poor permeation, high ones ready permeation. By half-life is commonly meant the time needed for the level to fall by half in the phase considered. A word on the microsomal CLint: it is the capacity of the preparation to metabolise the compound, expressed as a volume cleared per time. A low value points to greater metabolic stability. The IC50 is the concentration that inhibits the measured activity by half. Read a high IC50 as a need for much substance. Usually kinact/KI stands for the second-order rate constant of inactivation. As a reminder, the kinact is the maximal first-order rate at which the target is inactivated.

Converted amounts (≈) assume the structure as drawn. “And” between values parts separate entries of the source, which are not always exact repeats. Identical values can stand only once. Like-named read-outs stand apart in the source and are kept apart here.

For data set [1], the system named is persistent AF canine model. Nature of the data set: Anti-atrial fibrillatory effect in persistent AF canine model. The class given is in vivo, beagle dogs.
The subject of data set [2] is persistent AF canine model. Nature of the data set: Proarrhythmic risk. To be noted: 3 mg/kg i.v.; for peak increment of STVQT: at 3 h (dronedarone), 9 h (poyendarone), 1 h (amiodarone), n = 4. The class given is in vivo, beagle dogs.
The test system of data set [3] is canine model of paroxysmal AF. The settings on record: basic pacing cycle length of 200 ms; cited from earlier work.
A short description of data set [4]: Aqueous kinetic solubility. It is filed as physicochemical. To be noted: universal aqueous buffer, pH 7.4. Put shortly: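 Kinetic solubility: test compound from 10 mmol/L DMSO stock diluted into universal aqueous buffer, pH 7.4 (1% DMSO, v/v), then sonicated. Run in 3 filter-plate wells, agitated 24 h at 250 rpm at room temperature and filtered. Filtrate brought to 80:20 buffer/ACN. Solubility estimated from UV absorbance at 300 nm.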

Data set [5] is described as follows: Effective permeability by PAMPA. It is filed as physicochemical. The settings on record: pH 7.4. (In PAMPA a lipid-coated filter parts donor from acceptor wells.)
Data set [6] concerns the target T1, CYP2J2 (Homo sapiens, UniProt P51589).
T1 sequence (P51589 1-502): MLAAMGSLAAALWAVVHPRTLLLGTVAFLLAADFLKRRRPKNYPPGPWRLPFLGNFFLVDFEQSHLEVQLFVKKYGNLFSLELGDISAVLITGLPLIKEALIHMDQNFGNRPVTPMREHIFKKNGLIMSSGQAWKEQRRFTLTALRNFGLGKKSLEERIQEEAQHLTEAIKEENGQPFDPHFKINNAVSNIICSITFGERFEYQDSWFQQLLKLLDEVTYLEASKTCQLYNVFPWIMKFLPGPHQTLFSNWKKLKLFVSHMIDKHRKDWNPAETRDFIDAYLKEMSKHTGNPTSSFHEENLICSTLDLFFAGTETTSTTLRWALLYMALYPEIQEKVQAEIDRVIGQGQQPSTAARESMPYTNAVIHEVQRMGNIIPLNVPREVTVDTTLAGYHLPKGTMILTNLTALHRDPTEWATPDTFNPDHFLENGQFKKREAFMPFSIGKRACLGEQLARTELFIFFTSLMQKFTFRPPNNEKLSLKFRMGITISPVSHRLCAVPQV
Nature of the data set: in vitro. The class given is in vitro ADME.

In data set [7] the target is T2, CYP3A4 (Homo sapiens, UniProt P08684). Nature of the data set: Metabolic stability, substrate depletion, rCYP3A4. The class given is in vitro ADME. The procedure, abridged:
(§1)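 Substrate depletion. Test compound at 1 μmol/L incubated with NADPH generating system (NADP+, glucose 6-phosphate, glucose-6-phosphate dehydrogenase) and one enzyme source: human liver microsomes 0.5 mg/mL, rCYP3A4 10 pmol/mL or rCYP3A5 10 pmol/mL. Aliquots at set times quenched in ice-cold ACN with internal standard; parent measured by LC–MS/MS. Percent remaining versus time fitted to one-phase decay for CLint.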

For data set [8], the target named is T3, CYP3A5 (Homo sapiens, UniProt P20815). Nature of the data set: Metabolic stability, substrate depletion, rCYP3A5. The class given is in vitro ADME. Put shortly: as §1
A short description of data set [9]: Metabolic stability, substrate depletion, HLM. It is filed as in vitro ADME. The settings on record: human, human liver microsomes. The procedure, abridged:
as §1

In the next data set the target is human NaV1.5 channel (Homo sapiens, UniProt Q14524). Nature of the data set: Whole-cell patch clamp, NaV1.5 peak current in transfected HEK293FT cells. It is filed as cell-based. Put shortly: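 HEK293FT cells grown in DMEM with 10% FBS at 37 °C, 5% CO2. Co-transfected with human NaV1.5 and β1-subunit plasmids; replated on coated coverslips 24 h before recording. Peak INa measured by whole-cell voltage clamp with test compound at 1–10 μmol/L: 5–6 kHz filter, >70% series-resistance compensation, P/4 leak subtraction. IC50 from variable-slope log(inhibitor)–response fit.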
(Patch clamp records ionic current or voltage across a cell membrane.)

Data set [10] deals with human CaV1.2 α1C cardiac isoform (Homo sapiens, UniProt Q13936). Nature of the data set: Whole-cell patch clamp, CaV1.2 peak current in transfected HEK293FT cells. It is filed as cell-based.
The target in another data set is hKV11.1 (hERG) channel (Homo sapiens, UniProt Q12809). Nature of the data set: Whole-cell patch clamp, KV11.1 tail current in transfected HEK293FT cells. The class given is cell-based. The procedure, abridged: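 HEK293FT cells grown in DMEM with 10% FBS at 37 °C, 5% CO2. Co-transfected with human KV11.1 and KCNE1 plasmids, then plated on poly-D-lysine coverslips. Test compound applied at 10 nmol/L–1 μmol/L under whole-cell voltage clamp: 1 kHz filter, >70% series-resistance compensation, P/4 leak subtraction. Pulses of 2.5 s from −80 to 20 mV; tail current recorded at −60 mV. IC50 from variable-slope log(inhibitor)–response fit.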

For data set [11], the target named is T1, CYP2J2. Nature of the data set: in vitro. The class given is biochemical.
Data set [12] concerns the target T2, CYP3A4. Nature of the data set: Mechanism-based inactivation of CYP3A4, rivaroxaban as probe substrate. The class given is biochemical. Put shortly: (§2)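 Two-step inactivation assay. Recombinant CYP3A4 or CYP3A5 (20 pmol/mL) pre-incubated at 37 °C with test compound (0–20 μmol/L) and NADPH system in potassium phosphate buffer. At set times, aliquots diluted 20-fold into rivaroxaban plus NADPH regenerating system and incubated 2 h. ACN quench; rivaroxaban morpholinone product measured by LC–MS/MS. kobs from log % activity versus time; kinact and KI from kobs versus concentration; n = 3, mean ± SEM.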

Data set [13] addresses T3, CYP3A5. Nature of the data set: Mechanism-based inactivation of CYP3A5, rivaroxaban as probe substrate. It is filed as biochemical. The procedure, abridged:
as §2

Data set [14] deals with T1, CYP2J2. It is filed as biochemical. To be noted: CYP2J2-mediated astemizole O-desmethylation.
In data set [15] the target is T1, CYP2J2. It is filed as biochemical. To be noted: co-incubation 2 h with NADPH.
In the next data set the test system is H9c2 cells. Nature of the data set: Concurrent cytotoxicity and ATP depletion. The class given is cell-based, rat. The settings on record: 6 h.
The subject of the next data set is hiPSC-CMs. Nature of the data set: BTB variability in hiPSC-CMs. It is filed as cell-based, human. The settings on record: hiPSC-CM, 1 μmol/L. Put shortly:
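Cardiomyocytes from hiPSC made by viral-free reprogramming of human foreskin fibroblasts. Exposed to test compound (0–10 μmol/L); MEA field potentials recorded 5 min at baseline and 5 min after dosing. Successive RR intervals plotted as Poincaré plots, giving SD1 (STVRR) and SD2 (LTVRR). One experiment in triplicate, mean ± SEM; groups compared with control by one-way ANOVA and Dunnett's test.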

The mark [16] stands for this setting: hydrochloride 3 mg/kg i.v., conscious dogs.

T3 sequence (P20815 whole entry): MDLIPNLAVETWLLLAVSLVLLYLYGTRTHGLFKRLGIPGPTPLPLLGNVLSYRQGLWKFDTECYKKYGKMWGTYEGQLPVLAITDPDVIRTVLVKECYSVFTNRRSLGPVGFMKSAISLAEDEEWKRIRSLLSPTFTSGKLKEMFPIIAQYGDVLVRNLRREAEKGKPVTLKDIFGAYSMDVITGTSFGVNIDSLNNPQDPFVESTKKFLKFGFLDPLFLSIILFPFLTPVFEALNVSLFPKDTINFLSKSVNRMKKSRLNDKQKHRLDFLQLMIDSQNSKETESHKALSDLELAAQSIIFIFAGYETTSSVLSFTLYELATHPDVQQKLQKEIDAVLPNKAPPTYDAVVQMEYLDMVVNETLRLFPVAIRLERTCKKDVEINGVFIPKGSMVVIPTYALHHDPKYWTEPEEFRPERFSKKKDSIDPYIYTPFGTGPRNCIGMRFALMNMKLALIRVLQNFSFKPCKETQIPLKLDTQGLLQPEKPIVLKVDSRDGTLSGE
T2 sequence (P08684 whole entry): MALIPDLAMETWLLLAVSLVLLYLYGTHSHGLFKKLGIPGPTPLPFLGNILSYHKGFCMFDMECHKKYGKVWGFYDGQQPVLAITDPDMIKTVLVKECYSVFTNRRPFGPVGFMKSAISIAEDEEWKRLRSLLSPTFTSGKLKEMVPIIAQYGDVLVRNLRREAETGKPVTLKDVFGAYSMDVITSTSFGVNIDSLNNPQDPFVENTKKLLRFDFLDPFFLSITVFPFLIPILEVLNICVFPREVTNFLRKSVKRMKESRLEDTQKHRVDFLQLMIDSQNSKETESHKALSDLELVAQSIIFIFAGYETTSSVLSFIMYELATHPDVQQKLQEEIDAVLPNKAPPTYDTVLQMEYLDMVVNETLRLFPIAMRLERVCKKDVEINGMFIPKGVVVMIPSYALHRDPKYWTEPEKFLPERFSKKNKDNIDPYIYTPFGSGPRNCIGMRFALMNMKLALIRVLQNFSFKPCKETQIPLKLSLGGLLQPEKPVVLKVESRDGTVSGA
Sequence of human CaV1.2 α1C cardiac isoform (Q13936 17-2221): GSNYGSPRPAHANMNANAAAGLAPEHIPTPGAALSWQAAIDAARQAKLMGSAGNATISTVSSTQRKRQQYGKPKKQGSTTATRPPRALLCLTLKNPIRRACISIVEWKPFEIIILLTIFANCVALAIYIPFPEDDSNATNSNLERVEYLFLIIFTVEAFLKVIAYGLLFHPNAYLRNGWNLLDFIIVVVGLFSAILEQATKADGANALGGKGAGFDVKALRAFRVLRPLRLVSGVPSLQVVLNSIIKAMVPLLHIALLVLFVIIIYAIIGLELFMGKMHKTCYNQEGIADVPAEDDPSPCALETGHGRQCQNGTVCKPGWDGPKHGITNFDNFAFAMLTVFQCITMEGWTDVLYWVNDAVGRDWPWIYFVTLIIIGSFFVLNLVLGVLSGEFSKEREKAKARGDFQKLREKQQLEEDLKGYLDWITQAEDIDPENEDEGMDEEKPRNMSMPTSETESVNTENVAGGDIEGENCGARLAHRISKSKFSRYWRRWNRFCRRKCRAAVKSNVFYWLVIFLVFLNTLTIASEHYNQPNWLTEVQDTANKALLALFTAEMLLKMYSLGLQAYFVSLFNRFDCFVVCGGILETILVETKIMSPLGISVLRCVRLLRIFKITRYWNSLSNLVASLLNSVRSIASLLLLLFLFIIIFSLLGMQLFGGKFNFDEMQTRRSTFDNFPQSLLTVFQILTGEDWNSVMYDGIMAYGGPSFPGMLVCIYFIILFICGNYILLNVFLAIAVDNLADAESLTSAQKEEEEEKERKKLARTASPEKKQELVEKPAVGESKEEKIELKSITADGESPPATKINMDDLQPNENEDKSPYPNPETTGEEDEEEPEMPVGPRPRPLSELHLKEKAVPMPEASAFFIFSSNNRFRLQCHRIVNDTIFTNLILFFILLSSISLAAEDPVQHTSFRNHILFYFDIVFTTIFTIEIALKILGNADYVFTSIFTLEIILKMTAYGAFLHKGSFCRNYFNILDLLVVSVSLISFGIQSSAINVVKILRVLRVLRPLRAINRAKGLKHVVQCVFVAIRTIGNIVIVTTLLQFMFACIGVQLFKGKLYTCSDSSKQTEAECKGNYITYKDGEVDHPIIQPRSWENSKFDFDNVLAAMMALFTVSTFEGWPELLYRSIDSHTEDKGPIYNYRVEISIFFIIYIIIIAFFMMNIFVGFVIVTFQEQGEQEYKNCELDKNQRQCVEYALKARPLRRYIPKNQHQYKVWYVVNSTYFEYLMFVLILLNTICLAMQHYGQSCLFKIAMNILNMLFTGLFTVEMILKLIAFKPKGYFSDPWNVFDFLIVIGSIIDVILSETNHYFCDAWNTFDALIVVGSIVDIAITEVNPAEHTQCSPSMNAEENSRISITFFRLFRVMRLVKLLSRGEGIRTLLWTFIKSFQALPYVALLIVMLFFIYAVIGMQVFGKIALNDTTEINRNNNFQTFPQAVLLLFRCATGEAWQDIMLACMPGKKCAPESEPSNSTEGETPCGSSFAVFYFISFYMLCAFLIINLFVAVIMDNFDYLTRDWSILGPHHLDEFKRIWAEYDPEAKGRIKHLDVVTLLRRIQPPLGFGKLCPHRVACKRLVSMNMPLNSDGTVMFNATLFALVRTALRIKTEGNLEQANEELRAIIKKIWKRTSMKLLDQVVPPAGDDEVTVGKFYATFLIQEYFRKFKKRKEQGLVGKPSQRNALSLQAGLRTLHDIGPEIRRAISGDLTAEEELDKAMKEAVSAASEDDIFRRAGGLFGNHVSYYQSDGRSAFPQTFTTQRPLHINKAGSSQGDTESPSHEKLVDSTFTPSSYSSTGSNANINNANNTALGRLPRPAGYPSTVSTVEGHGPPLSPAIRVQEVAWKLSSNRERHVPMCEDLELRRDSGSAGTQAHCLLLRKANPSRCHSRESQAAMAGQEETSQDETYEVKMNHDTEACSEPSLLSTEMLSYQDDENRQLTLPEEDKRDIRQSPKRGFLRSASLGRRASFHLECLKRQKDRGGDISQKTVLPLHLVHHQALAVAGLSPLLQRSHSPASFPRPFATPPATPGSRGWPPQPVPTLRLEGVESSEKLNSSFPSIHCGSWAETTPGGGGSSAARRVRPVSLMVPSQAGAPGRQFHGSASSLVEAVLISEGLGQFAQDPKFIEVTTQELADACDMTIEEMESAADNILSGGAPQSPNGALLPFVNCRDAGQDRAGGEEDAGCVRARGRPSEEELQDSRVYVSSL
Sequence of human CaV1.2 α1C cardiac isoform (Q08289 whole entry partner, canonical isoform): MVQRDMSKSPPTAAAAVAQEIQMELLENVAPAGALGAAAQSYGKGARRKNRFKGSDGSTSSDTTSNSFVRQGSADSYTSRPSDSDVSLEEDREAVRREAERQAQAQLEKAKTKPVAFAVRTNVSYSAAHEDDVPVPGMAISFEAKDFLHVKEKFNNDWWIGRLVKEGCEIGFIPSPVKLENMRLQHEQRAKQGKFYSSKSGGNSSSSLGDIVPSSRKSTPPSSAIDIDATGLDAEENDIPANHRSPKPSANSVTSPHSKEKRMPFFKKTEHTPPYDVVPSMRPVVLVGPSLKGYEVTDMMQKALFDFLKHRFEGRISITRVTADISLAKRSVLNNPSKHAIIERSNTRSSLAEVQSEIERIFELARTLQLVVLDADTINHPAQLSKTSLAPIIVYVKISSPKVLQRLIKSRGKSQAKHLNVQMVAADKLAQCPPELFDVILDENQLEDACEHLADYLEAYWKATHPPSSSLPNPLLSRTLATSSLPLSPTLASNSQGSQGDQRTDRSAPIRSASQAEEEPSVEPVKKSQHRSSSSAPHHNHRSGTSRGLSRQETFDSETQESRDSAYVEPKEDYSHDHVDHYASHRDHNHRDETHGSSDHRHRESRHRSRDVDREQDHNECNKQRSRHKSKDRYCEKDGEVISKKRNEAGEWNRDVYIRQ
Sequence of human CaV1.2 α1C cardiac isoform (P54289 25-1103 partner): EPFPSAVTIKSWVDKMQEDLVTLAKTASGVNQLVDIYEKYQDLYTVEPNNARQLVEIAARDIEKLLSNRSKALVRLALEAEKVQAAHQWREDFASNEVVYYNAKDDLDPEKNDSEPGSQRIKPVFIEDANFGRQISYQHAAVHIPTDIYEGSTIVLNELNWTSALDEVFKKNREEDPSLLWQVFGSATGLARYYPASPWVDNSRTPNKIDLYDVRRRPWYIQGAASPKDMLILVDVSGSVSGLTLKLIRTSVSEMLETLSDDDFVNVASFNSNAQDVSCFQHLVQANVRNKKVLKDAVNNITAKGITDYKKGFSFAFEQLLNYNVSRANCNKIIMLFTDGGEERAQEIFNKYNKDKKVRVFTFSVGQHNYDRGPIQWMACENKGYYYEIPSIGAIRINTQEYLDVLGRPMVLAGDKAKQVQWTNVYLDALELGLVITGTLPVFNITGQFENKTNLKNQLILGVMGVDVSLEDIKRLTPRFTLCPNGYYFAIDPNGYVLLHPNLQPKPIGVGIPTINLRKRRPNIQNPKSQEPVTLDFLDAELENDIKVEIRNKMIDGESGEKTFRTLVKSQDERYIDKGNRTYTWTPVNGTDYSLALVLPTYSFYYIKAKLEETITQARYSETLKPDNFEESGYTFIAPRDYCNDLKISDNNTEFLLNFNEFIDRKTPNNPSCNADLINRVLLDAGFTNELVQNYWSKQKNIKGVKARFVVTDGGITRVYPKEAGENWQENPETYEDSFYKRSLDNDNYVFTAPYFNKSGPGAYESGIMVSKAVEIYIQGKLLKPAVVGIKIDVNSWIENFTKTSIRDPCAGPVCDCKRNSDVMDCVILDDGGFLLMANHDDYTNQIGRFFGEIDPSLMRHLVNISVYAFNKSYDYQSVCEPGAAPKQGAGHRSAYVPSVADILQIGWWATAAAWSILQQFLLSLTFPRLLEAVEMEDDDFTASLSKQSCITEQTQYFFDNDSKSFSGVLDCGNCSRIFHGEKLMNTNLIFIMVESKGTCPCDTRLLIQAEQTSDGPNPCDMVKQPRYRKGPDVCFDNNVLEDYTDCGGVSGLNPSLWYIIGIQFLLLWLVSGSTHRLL

As to `CCCCc1oc2ccccc2c1C(=O)c1cc(I)c(OCCN(CC)CC)c(I)c1` [Amiodarone], the “spontaneous AF recurrence, time after the termination of AF” value in data set [1] (hydrochloride 3 mg/kg i.v., animal #1) is reported as 5.2 h. In addition, in data set [1] (setting [16]), the “time of AF termination after the start of administration (individual animals)” value is 7.7 h and 5.9 h. In addition, in [2], the “peak increment of STVQT” value worked out at 1.05 ± 0.41 ms. In [3], the “atrial effective refractory period prolongation” value is -3 ms and the “inter-atrial conduction time prolongation” value is on record as “+1 ms”.

`CCCCc1oc2ccc(NS(C)(=O)=O)cc2c1C(=O)c1ccc(OCCCN(CCCC)CCCC)cc1` [Dronedarone] returned a solubility at 24 h in data set [4] of 3.22 ± 0.34 µg/mL (≈ 5.78 µM). For the same compound, the Papp at 16 h in data set [5] is 3.46 ×10⁻⁶ cm/s. The half-life at 1 μmol/L on CYP2J2 [6] (human, recombinant enzyme) came to 3.95 min; on CYP3A4 [7] (human, recombinant CYP3A4 (rCYP3A4)), 8.05 min; at CYP3A5 [8] (human, recombinant CYP3A5 (rCYP3A5)), 12.2 min; in data set [9], 10.4 min. For the same compound, the “Intrinsic clearance, CLint” value at CYP2J2 [6] (rCYP2J2) was 0.88 µL/min/pmol; on CYP3A4 [7] (rCYP3A4), 0.86 µL/min/pmol; on CYP3A5 [8] (rCYP3A5), 0.57 µL/min/pmol. Also, the microsomal CLint at 1 μmol/L in data set [9] came to 13.3 µL/min/mg. In addition, the values for the IC50 (on human NaV1.5 channel; in data set [10]; against hKV11.1 (hERG) channel) were 3.41 µM, 1.96 µM and 0.16 µM, respectively. Also, the kinact/KI at CYP2J2 [11] (CYP2J2, rivaroxaban substrate) was found to be 7.85e-05 M⁻¹ s⁻¹; at CYP3A4 [12], 8.42e-05 M⁻¹ s⁻¹; at CYP3A4 [12] (as printed in text), 83.3 M⁻¹ s⁻¹; at CYP3A5 [13] (CYP3A5, rivaroxaban substrate), 0.000121 M⁻¹ s⁻¹; on CYP2J2 [14] it was 8300 M⁻¹ s⁻¹. Besides, the KI at CYP2J2 [11] (CYP2J2, rivaroxaban substrate, mean ± SEM) was 8.47 ± 3.96 µM; on CYP3A4 [12] (mean ± SEM) it was 5.3 ± 2.95 µM; at CYP3A5 [13] (CYP3A5, rivaroxaban substrate, mean ± SEM), 4.44 ± 1.76 µM. Besides, the kinact was 0.000667 s⁻¹ on CYP2J2 [11] (human) and 0.000538 s⁻¹ on CYP3A5 [13] (human, recombinant CYP3A5 (rCYP3A5), probe rivaroxaban). For the same compound, on CYP2J2 [11] (rivaroxaban as probe substrate), the “MBI of CYP2J2-mediated rivaroxaban hydroxylation (in words)” value is reported as “potently inactivated”. The “inhibition of CYP2J2-mediated AA metabolism to EETs (in words)” value at CYP2J2 [15] was “inhibits CYP2J2-mediated AA metabolism in a concentration-dependent manner”. In addition, the “fold higher cytotoxicity than poyendarone” value in the data set on H9c2 cells was 22 fold. In the data set on H9c2 cells, the “fold more potent decrease of intracellular ATP than poyendarone” value amounted to 13 fold. Besides, the “long-term variability (LTVRR), fold compared to poyendarone” value in the data set with hiPSC-CMs amounted to 3 fold. Besides, in the data set on hiPSC-CMs, the “short-term variability (STVRR), fold compared to poyendarone” value stood at 4 fold. Besides, the “animals in which persistent AF was terminated” value in [1] (hydrochloride 3 mg/kg i.v. over 30 s, conscious dogs, 21 h observation) was 2 out of 4. In [1] (setting [16]), the “time of AF termination after the start of administration (individual animals)” value was 5.2 h and 10.6 h. For the same compound, the “period after administration with increased STVQT” value in [2] is 0.5 to 12 h. The “STVQT relative to the critical border for early afterdepolarization” value in data set [2] (throughout observation period) is on record as “intermittently elevated STVQT”. The “peak increment of STVQT” value in data set [2] is recorded as 3.06 ± 0.80 ms. Besides, the “atrial effective refractory period prolongation” value in data set [3] is “+4 ms”. Besides, the “inter-atrial conduction time prolongation” value in data set [3] is “+13 ms”.
